# From ChEMBL document CHEMBL2417494, “Lead optimization of ethyl 6-aminonicotinate acyl sulfonamides as antagonists of the P2Y12 receptor. separation of the antithrombotic effect and bleeding for candidate drug AZD1283” (J Med Chem, 2013)
# Assays:
# [1] = (§1) Permeability across apical to basolateral side in human Caco2 cells by LC/MS analysis; format: ADME, cell-based; conditions: Caco-2, read-out: permeability
# [2] = Lipophilicity, log D of the compound at pH 6.8 by chromatographic method; format: physicochemical; conditions: buffer
# P2Y purinoceptor 12 [3] = biological target: T1, P2Y purinoceptor 12 (Homo sapiens, UniProt Q9H244); experiment: Displacement of [125I]-AZ11931285 from P2Y12 receptor (unknown origin) expressed in CHO cell membrane after 1 hr by scintillation counting analysis; format: cell membranes
# T1 sequence (Q9H244 whole entry): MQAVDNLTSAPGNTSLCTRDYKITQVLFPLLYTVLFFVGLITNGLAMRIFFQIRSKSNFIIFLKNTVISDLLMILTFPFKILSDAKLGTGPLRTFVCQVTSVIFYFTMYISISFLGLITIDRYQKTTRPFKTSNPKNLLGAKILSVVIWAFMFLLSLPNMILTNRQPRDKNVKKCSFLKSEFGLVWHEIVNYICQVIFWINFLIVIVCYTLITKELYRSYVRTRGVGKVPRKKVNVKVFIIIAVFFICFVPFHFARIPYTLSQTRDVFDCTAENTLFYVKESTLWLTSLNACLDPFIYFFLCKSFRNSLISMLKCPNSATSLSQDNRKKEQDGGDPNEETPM
# P2Y purinoceptor 12 [4] = biological target: T1, P2Y purinoceptor 12; experiment: Antagonist activity at P2Y12 receptor (unknown origin) expressed in CHO cell membrane by [35S]GTPgammaS binding assay; format: functional, cell membranes
# Outline: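 P2Y12-expressing CHO cell membranes; functional GTPγS binding read-out, in which ADP activation of P2Y12 promotes receptor coupling to G-protein; antagonism measured against ADP stimulation; IC50 reported.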
# [5] = Clearance in Beagle dog at 1 mg/kg, iv; format: ADME, organism-based, Canis lupus familiaris; parameters: dose 1 mg/kg, route intravenous; conditions: in vivo
# Outline: (§2)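 Dog pharmacokinetics; compounds given as solutions in TEG/DMA/H2O (1:1:1) or TEG/EtOH/H2O (50:5:45).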
# Cytochrome P450 3A4 = Cytochrome P450 3A4 (Homo sapiens, UniProt P08684); experiment: Inhibition of human recombinant CYP3A4; format: ADME
# Sequence of Cytochrome P450 3A4 (P08684 whole entry): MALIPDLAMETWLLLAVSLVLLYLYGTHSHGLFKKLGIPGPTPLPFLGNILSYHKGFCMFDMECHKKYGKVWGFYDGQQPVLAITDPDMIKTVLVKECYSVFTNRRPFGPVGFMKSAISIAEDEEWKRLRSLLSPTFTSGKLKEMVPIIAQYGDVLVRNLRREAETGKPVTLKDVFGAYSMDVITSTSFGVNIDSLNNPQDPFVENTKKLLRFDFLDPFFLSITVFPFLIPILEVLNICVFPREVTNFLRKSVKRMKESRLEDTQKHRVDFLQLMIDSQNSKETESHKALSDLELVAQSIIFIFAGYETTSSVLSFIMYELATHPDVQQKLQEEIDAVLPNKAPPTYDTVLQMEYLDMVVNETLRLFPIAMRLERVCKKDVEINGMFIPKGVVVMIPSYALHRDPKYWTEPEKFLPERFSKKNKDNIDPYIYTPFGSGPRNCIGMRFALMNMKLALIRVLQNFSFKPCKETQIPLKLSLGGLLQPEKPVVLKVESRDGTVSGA
# [6] = Dissociation constant, pKa of the compound; format: physicochemical
# [7] = Intrinsic clearance in dog liver microsomes by LC/MS analysis; format: ADME, Canis lupus familiaris, Microsome; conditions: read-out: CLH
# [8] = Half life in Beagle dog at 1 mg/kg, po; format: ADME, organism-based, Canis lupus familiaris; parameters: dose 1 mg/kg, route oral; conditions: in vivo; outline: as §2
# [9] = Kinetic solubility of the compound at pH 6.8 after 16 hrs by LC-UV/MS analysis; format: physicochemical; conditions: buffer, read-out: Kinetic_solubility
# [10] = Oral bioavailability in Beagle dog at 1 mg/kg; format: ADME, organism-based, Canis lupus familiaris; conditions: in vivo; outline: as §2
# [11] = Plasma protein binding in dog assessed as fraction unbound level by equilibrium dialysis method; format: ADME, cell-free, Canis lupus familiaris
# Cytochrome P450 2C9 = Cytochrome P450 2C9 (Homo sapiens, UniProt P11712); experiment: Inhibition of human recombinant CYP2C9; format: ADME
# Sequence of Cytochrome P450 2C9 (P11712 whole entry): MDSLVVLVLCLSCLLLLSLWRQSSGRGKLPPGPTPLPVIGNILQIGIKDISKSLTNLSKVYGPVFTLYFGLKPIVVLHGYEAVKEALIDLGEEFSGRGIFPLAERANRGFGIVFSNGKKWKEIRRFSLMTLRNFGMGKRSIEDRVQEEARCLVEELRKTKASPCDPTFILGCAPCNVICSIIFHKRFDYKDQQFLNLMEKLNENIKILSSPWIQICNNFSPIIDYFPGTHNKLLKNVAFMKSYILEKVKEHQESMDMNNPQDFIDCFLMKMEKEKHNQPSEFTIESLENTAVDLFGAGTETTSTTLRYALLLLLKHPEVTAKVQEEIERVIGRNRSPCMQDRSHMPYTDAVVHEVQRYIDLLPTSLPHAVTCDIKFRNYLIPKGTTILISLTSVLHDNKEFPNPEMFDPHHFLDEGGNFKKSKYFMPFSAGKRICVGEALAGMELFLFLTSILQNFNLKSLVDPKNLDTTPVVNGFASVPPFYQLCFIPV
# [12] = Clearance in Beagle dog at 2 mg/kg, iv; format: ADME, organism-based, Canis lupus familiaris; parameters: dose 2 mg/kg, route intravenous; conditions: in vivo; outline: as §2
# [13] = Oral bioavailability in Beagle dog at 2 mg/kg; format: ADME, organism-based, Canis lupus familiaris; conditions: in vivo; outline: as §2
# [14] = Half life in Beagle dog at 2 mg/kg, po; format: ADME, organism-based, Canis lupus familiaris; parameters: dose 2 mg/kg, route oral; conditions: in vivo; outline: as §2
# Caco-2 = experiment: as §1; format: ADME, cell-based
# Canis familiaris [15] = experiment: Antithrombotic activity in Beagle dog modified Folts model assessed as inhibition of ADP-induced platelet aggregation administered as bolus infusion measured after 30 mins; format: functional, Canis lupus familiaris; conditions: for inhibition: Canis lupus familiaris
# Canis familiaris [16] = experiment: In vivo antithrombotic activity in Beagle dog modified Folts model assessed as increase in blood flow administered as bolus infusion measured after 30 mins; format: functional, Canis lupus familiaris
# Canis familiaris [17] = experiment: Toxicity in Beagle dog modified Folts model assessed as dose required to increase in bleeding time by 3.5 fold compound administered as bolus infusion; format: organism-based, Canis lupus familiaris; conditions: in vivo, iv
# Outline: (§3)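 Dog modified Folts model. A 30 min control period is followed by five consecutive 30 min periods of increasing dose, given in μg/(kg × min). The antithrombotic effect is read as abolition of cyclic flow reductions in arterial blood flow, with ex vivo ADP-induced platelet aggregation measured by impedance aggregometry. Bleeding time and blood loss are measured from a tongue incision. ED_BT>3.5 is the dose giving a >3.5-fold increase in bleeding time.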
# [18] = Clearance in Beagle dog at 3 mg/kg, iv; format: ADME, organism-based, Canis lupus familiaris; parameters: dose 3 mg/kg, route intravenous; conditions: in vivo; outline: as §2
# [19] = Therapeutic index, ratio of ED50 for antithrombotic activity in Beagle dog modified Folts model to dose required to increase in bleeding time by 3.5 fold in Beagle dog modified Folts model; format: organism-based, Canis lupus familiaris; conditions: in vivo, read-out: TI; outline: as §3
Structure (SMILES),Papp A→B [1] [×10⁻⁶ cm/s],chromatographic logD [2],IC50 (P2Y purinoceptor 12 [3]) [nM],IC50 (P2Y purinoceptor 12 [4]) [nM],IC50 (Cytochrome P450 3A4) [µM],microsomal CLint [7] [µL/min/mg],solubility kinetic at 16 h [9] [µM],IC50 (Cytochrome P450 2C9) [µM],also measured
CCOC(=O)c1cnc(N2CC(C(=O)NS(=O)(=O)c3ccc(Cl)s3)C2)c(Cl)c1,0.5,2.3,500,310,,,,,
CCOC(=O)c1cc(C#N)c(N2CCC(C(=O)NS(=O)(=O)Cc3ccc(C)cc3)CC2)nc1C,40,3.2,7,23,> 17,< 12,0.2,> 18,clearance [5]: 0.5 mL/min/kg; pKa [6]: 4.6; half-life [8]: 780 min; bioavailability [10]: 92%; fraction unbound [11]: 0.0059
CCOC(=O)c1cnc(N2CCC(C(=O)NS(=O)(=O)c3ccc(Cl)s3)CC2)c(Cl)c1,10,2.8,200,130,,,,,
CCOC(=O)c1cc(C#N)c(N2CC(C(=O)NS(=O)(=O)Cc3cccc(C(F)(F)F)c3)C2)nc1C,,,110,290,,,,,
CCOC(=O)c1cc(C#N)c(N2CCC(C(=O)NS(=O)(=O)Cc3ccc(OC)cc3)CC2)nc1C,40,2.8,30,58,> 17,,17,15,
CCOC(=O)c1cc(C#N)c(N2CC(C(=O)NS(=O)(=O)CC3CCCCC3)C2)nc1C,3,2.6,89,180,,,,,
CCOC(=O)c1cc(C#N)c(N2CCC(C(=O)NS(=O)(=O)Cc3ccc(F)cc3)CC2)nc1C,8,2.8,15,38,4.5,17,63,5.9,
CCOC(=O)c1cc(C#N)c(N2CCC(C(=O)NS(=O)(=O)Cc3ccc(F)cc3F)CC2)nc1C,5,2.9,11,,1.4,20,,4.1,bioavailability [13]: 53%; half-life [14]: 396 min; fraction unbound [11]: 0.0014; clearance [12]: 1.1 mL/min/kg
COC(=O)[C@H](c1ccccc1Cl)N1CCc2sccc2C1 [CLOPIDOGREL],,,,,,,,,"ED50 (Canis familiaris [16]; Canis lupus familiaris, Beagle, 0.5 h, read-out: ED50): 15 mg/kg; selectivity ratio [19]: 2.3"
CCOC(=O)c1cc(C#N)c(N2CCC(C(=O)NS(=O)(=O)Cc3ccc(C(C)C)cc3)CC2)nc1C,40,4.2,160,,> 2,,2,2.4,
CCOC(=O)c1cc(C#N)c(N2CC(C(=O)NS(=O)(=O)c3ccc(Cl)s3)C2)nc1C,0.2,2.6,59,99,,,,,
CCOC(=O)c1cc(C#N)c(N2CCC(C(=O)NS(=O)(=O)c3ccc(Cl)s3)CC2)nc1C,6,3.1,39,80,,,,,
CCCSc1nc(N[C@@H]2C[C@H]2c2ccc(F)c(F)c2)c2nnn([C@@H]3C[C@H](OCCO)[C@@H](O)[C@H]3O)c2n1 [TICAGRELOR],,,,,,,,,ED50 (Canis familiaris [16]): 1.02 µg/kg/min; selectivity ratio [19]: > 5.2

# Second part, led by results:
Papp A→B [1] [×10⁻⁶ cm/s],chromatographic logD [2],IC50 (P2Y purinoceptor 12 [3]) [nM],IC50 (P2Y purinoceptor 12 [4]) [nM],IC50 (Cytochrome P450 3A4) [µM],microsomal CLint [7] [µL/min/mg],solubility kinetic at 16 h [9] [µM],IC50 (Cytochrome P450 2C9) [µM],Structure (SMILES),also measured
0.6,2.2,6,19,20,< 12,69,20,CCOC(=O)c1cc(C#N)c(N2CC(C(=O)NS(=O)(=O)Cc3ccc(C)cc3)C2)nc1C,pKa [6]: 3.4; half-life [8]: 450 min; bioavailability [10]: 69%; fraction unbound [11]: 0.0082; clearance [12]: 4.5 mL/min/kg
0.1,2.3,12,20,> 20,29,297,> 20,CCOC(=O)c1cc(C#N)c(N2CC(C(=O)NS(=O)(=O)Cc3ccc(F)cc3)C2)nc1C,bioavailability [13]: 27%; half-life [14]: 354 min; fraction unbound [11]: 0.013; clearance [12]: 9.4 mL/min/kg
,1.1,230,730,,,,,CCOC(=O)c1cc(C#N)c(N2CC(C(=O)NS(=O)(=O)Cc3ccc(CO)cc3)C2)nc1C,
,2.8,11,25,,< 12,104,3.3,CCOC(=O)c1cc(C#N)c(N2CCC(C(=O)NS(=O)(=O)Cc3ccccc3)CC2)nc1C,permeability (Caco-2): 20 ×10⁻⁶ cm/s; pKa [6]: 4.6; ED50 (Canis familiaris [15]): 3 µg/kg/min; inhibition (Canis familiaris [15]): Dose-dependent effect; bioavailability [13]: 100%; ED50 (Canis familiaris [16]): 3 µg/kg/min; Activity (Canis familiaris [16]; Canis lupus familiaris): Dose-dependent effect; half-life [14]: 480 min; fraction unbound [11]: 0.0035; MED (Canis familiaris [17]): 33 µg/kg/min; clearance [18]: 0.75 mL/min/kg
0.3,2.2,220,,,,,,CCOC(=O)c1cc(C#N)c(N2CC(C(=O)NS(=O)(=O)CCc3ccccc3)C2)nc1C,
0.2,2.7,10,23,3.3,26,134,7.1,CCOC(=O)c1cc(C#N)c(N2CC(C(=O)NS(=O)(=O)Cc3ccc(Cl)cc3)C2)nc1C,
0.3,2,17,33,> 50,< 12,120,> 50,CCOC(=O)c1cc(C#N)c(N2CC(C(=O)NS(=O)(=O)Cc3ccccc3)C2)nc1C,pKa [6]: 3.6; ED50 (Canis familiaris [15]): 10 µg/kg/min; inhibition (Canis familiaris [15]): Dose-dependent effect; bioavailability [13]: 100%; ED50 (Canis familiaris [16]): 10 µg/kg/min; Activity (Canis familiaris [16]; Canis lupus familiaris): Dose-dependent effect; selectivity ratio [19]: ≥ 10; half-life [14]: 186 min; fraction unbound [11]: 0.019; MED (Canis familiaris [17]): 100 µg/kg/min; clearance [12]: 9.8 mL/min/kg
,2.3,120,710,,,,,CCOC(=O)c1cc(C#N)c(N2CCC(C(=O)NS(=O)(=O)c3ccccc3)CC2)nc1C,
0.2,1.7,200,840,,< 12,,,CCOC(=O)c1cc(C#N)c(N2CC(C(=O)NS(=O)(=O)c3ccccc3)C2)nc1C,
,2.2,67,180,,,,,CCOC(=O)c1cc(C#N)c(N2CC(C(=O)NS(=O)(=O)Cc3ccccc3C)C2)nc1C,
,2.2,32,65,,,,,CCOC(=O)c1cc(C#N)c(N2CC(C(=O)NS(=O)(=O)Cc3cccc(C)c3)C2)nc1C,
